# APJ antag: APJ receptor antagonism | inhibition, % at 20 µM | CHO-K1 APJ beta-arrestin complementation, luminescence | actives 0.32% (n = 330,000);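 active = inhibition above about 40% at 20 µM, limit read from the data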;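 also: cells challenged with 10 nM apelin-13 agonist together with compound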
# CCR6 antagonist: antagonists of human CCR6 receptor; P51684; CHO-K1 CCR6 PathHunter beta-arrestin, luminescence, CCL20-stimulated; inhibition, % at 20 µM; actives 0.49% (n = 340,000);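 active = compounds whose inhibition of the agonist-driven luminescence signal at 20 µM reaches about 50%, limit read from the data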;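 also: cells stimulated with CCL20 at 14 nM final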
# Target sequence (P51684 whole entry, looked up): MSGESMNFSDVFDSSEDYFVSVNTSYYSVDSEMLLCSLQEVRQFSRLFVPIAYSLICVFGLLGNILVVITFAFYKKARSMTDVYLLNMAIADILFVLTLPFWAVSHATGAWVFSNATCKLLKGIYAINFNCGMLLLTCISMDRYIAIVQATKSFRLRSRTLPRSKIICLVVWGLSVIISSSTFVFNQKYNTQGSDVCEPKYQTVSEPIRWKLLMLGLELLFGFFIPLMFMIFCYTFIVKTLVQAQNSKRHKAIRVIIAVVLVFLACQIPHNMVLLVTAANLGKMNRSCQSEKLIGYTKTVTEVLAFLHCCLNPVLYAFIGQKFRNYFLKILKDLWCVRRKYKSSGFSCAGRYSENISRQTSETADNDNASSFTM
# CXCR6 block: CXCR6 (human) receptor inhibition. O00574. CHO-K1 PathHunter CXCR6 beta-arrestin, luminescence. inhibition, % at 20 µM. actives 0.36% (n = 360,000). AID 602244; in the data active = inhibition above about 34%, passing the limit was not always enough;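 also: antagonist mode with CXCL16 agonist at 10 nM final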
# PKA-R1A activ: activates the PKA-R1A holoenzyme complex. P00514+P68181. PKA-R1A dissociation, Cy5-IP20 fluorescence polarization; scaled: DMSO 0%, 113 µM cGMP 100%. activation, % at 11.4 µM. actives 0.083% (n = 340,000);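 active = percent activation above the mean of all tested compounds plus 3 SD, cut at about 19% in these data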;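 also: higher means more PKAc released from R1A so a rise in polarization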
# PKA-R2B act: activates the human PKA-R2B holoenzyme complex. actives 0.079% (n = 340,000). PKA-R2B holoenzyme dissociation, Cy5-IP20 fluorescence polarization; R2B truncated from residue 108, S112A mutant; 0% DMSO only, 100% 113 µM cGMP. P22694+P31323. activation, % at 11.4 µM;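 active = activation above a cutoff set at the mean over all compounds plus 3 SD, cut at about 18% in these data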;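 also: higher means more holoenzyme dissociation and a rise in polarization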
# APJ agonist: APJ receptor agonism. actives 0.11% (n = 330,000). activation, % at 20 µM. CHO-K1 APJ PathHunter beta-arrestin, luminescence; 0% DMSO wells, 100% apelin;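 active = activation more than six SD over the plate average, tested at 20 µM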
#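 Assay system: engineered CHO-K1 APJ arrestin reporter cells; Amount: 1000 CHO-K1 reporter cells seeded per well; Dosing: one dose, 20 µM compound, 1% DMSO; Times: compound stimulation 90 min at 25 °C, detection 60 min; Measured by: luminescent beta-gal fragment complementation, chemiluminescent substrate; Read-out: APJ–arrestin association signal; Controls: DMSO vs Apelin-13 10 nM.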
# APJ ag confirm: APJ receptor agonism confirmation; shares compounds with APJ agonist; CHO-K1 APJ PathHunter beta-arrestin, luminescence; activation, % at 20 µM; actives 10% (n = 310);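 active = activation above 40%, taking the highest of four retests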
# Hits are given with their value; i = inactive; nt = no result shown. Shown are actives, neighbours in structure and some others; about 0.88% of the full set was active somewhere.
SMILES,APJ antag,CCR6 antagonist,CXCR6 block,PKA-R1A activ,PKA-R2B act,APJ agonist,APJ ag confirm
Cc1cc(NC(=O)CSc2nc3cc(Cl)ccc3o2)no1,i,i,i,i,i,i,nt
O=S1(=O)N[C@@H](Cc2ccccc2)COc2cc(N3CCSCC3)ccc21,nt,nt,i,nt,nt,nt,nt
COc1ccc(CCN2C(=O)COc3ccccc3C2C(=O)Nc2c(C)cccc2C)cc1OC (stereo not given),nt,nt,i,nt,nt,nt,nt
CC(CN1CCCC1)OC(=O)c1ccc(Cl)cc1Cl (stereo not given),i,i,i,i,i,i,nt
O=C(Nc1ccc(Cl)cc1Cl)c1cccc(N2C(=O)C=CC2=O)c1,i,i,105,i,i,i,nt
Cn1ccnc1Sc1cc(NCCCO)c([N+](=O)[O-])c2nonc12,i,i,i,i,i,i,nt
Cc1cc(=O)n2nc(N3CCCC(C(=O)Nc4cccc(C)c4C)C3)sc2n1 (stereo not given),nt,nt,i,nt,nt,nt,nt
O=C(COC(=O)c1ccc2c(c1Cl)C(=O)c1ccccc1C2=O)NC1CC1,i,i,i,i,i,13,i
Cc1cccc(NC(=O)Cn2c(/C=C/c3ccccc3)nc3ccccc32)c1,i,i,i,i,i,i,nt
Cc1ccc(NC(=O)CSc2ccccc2NC(=O)c2cccc(Cl)c2)cc1Cl,i,i,i,i,i,14,i
c1ccc(-c2nc(N3CCCCCC3)nc(-n3ccnc3)n2)cc1,i,i,i,i,i,26,i
Cc1cccc(NC(=S)NC(=O)/C=C/c2ccccc2)n1,i,i,i,i,i,11,i
COc1ccc(Cl)c(-c2cc(C(=O)Nc3ccc(F)cc3)[nH]n2)c1,nt,nt,i,nt,nt,nt,nt
Cc1ccc(CCN=c2c([N+](=O)[O-])nn(-c3ccccc3)n2O)cc1,i,i,i,i,i,14,i
CCOC(=O)[C@]12CCC=C1N(Cc1ccc(Cl)cc1Cl)C(=O)[C@H](CC(=O)NCc1cccc3ccccc13)C2,nt,nt,i,nt,nt,nt,nt
COc1ccc2oc(-c3ccc(NC(=O)c4ccc(N5CCOCC5)c([N+](=O)[O-])c4)cc3)nc2c1,i,i,i,i,i,i,nt
Cc1cc(C)c2cccc(N)c2n1,i,i,i,i,i,i,nt
CC1=NOC(=O)/C1=C\c1ccc(-c2ccc(Cl)cc2Cl)o1,i,i,i,i,i,35,nt
COc1cc(/C=N/Nc2nc(-c3ccc(S(=O)(=O)N(C)C)cc3)cs2)ccc1O,i,i,i,i,i,21,i
CCCn1c(=O)c(C(=O)Nc2c(C)n(C)n(-c3ccccc3)c2=O)c(O)c2ccccc21,i,i,i,i,i,26,i
Cc1ccccc1-c1cc2nc(NCc3ccc(N(C)C)cc3)n(C)c(=O)c2s1,nt,nt,i,nt,nt,nt,nt
COc1cc2nc(N3CCN(c4cc(C)ccc4C)CC3)nc(N)c2cc1OC,i,i,i,i,i,20,i
COc1ccccc1NC(=O)N(Cc1cccs1)Cc1cc2cc3c(cc2[nH]c1=O)OCO3,i,i,i,i,i,i,nt
C=CCC(C(=O)OC)(C(=O)OC)c1ccc([N+](=O)[O-])cc1[N+](=O)[O-],i,i,i,i,i,14,i
O=C(Nc1ccc(-c2nc3ccccc3o2)cc1)c1ccc(N2CCOCC2)c([N+](=O)[O-])c1,i,i,i,i,i,29,i
SMILES,APJ antag,CCR6 antagonist,CXCR6 block,PKA-R1A activ,PKA-R2B act,APJ agonist,APJ ag confirm
O=C(Nc1nnc(-c2cccs2)o1)c1cccc(C(F)(F)F)c1,i,i,43.8,i,i,i,nt
COc1ccc(-c2ccc3c(c2)S(=O)(=O)c2cccc(C(=O)NC4CCCC4)c2C3=O)cc1OC,i,i,i,i,i,9.0,i
CCN(CC)c1ccc(C(=C2C=CC(=[N+](CC)CC)C=C2)c2ccc(N(CC)CC)cc2)cc1,nt,113.8,108.5,i,i,nt,nt
CCCC(=O)NC(c1ccco1)c1cc([N+](=O)[O-])c2cccnc2c1O (stereo not given),i,i,i,i,i,i,nt
N#Cc1c2ccc([N+](=O)[O-])cc2[n+]([O-])n1-c1ccccc1,i,nt,i,i,i,13,i
CC[C@@H](C)[C@H](NC(=O)OC(C)(C)C)c1nnc(S(=O)(=O)Cc2cc(C)ccc2C)o1,i,i,i,i,i,i,nt
Cc1cc(NCc2ccccn2)n2nc(C)c(-c3ccc(Cl)cc3)c2n1,i,51,i,i,i,i,nt
Cc1csc2nc(COC(=O)c3ccc(Cl)c([N+](=O)[O-])c3)cc(=O)n12,i,i,i,i,i,30,i
N/C(=N\OC(=O)c1ccoc1)c1ccc(Br)cc1,i,i,i,i,i,43,i
O=C1c2ccccc2C(c2nnnn2-c2ccc3c(c2)OCCO3)N1CCCn1ccnc1 (stereo not given),nt,nt,i,nt,nt,nt,nt
Nc1ccc2c(c1)C(=O)C(=O)c1ccccc1-2,i,71,i,i,i,i,nt
COc1cc2c(cc1NC(=O)c1ccc(C)c([N+](=O)[O-])c1)oc1ccccc12,i,i,i,i,i,i,nt
COCCNC(=O)C1(C)CCCN(C(=O)c2cccc(OC(F)(F)F)c2)C1 (stereo not given),nt,nt,i,nt,nt,nt,nt
O=C1C=C(c2c(O)ccc3ccccc23)c2ccccc2C1=O,nt,i,46,i,i,nt,nt
CN(Cc1ccccc1)C(=O)Cn1nnc(-c2ccccc2)c1COc1ccc2ccccc2c1,nt,nt,i,nt,nt,nt,nt
Cc1ccc(-n2ncc3c(N4CCN(c5ccccc5)CC4)ncnc32)c(C)c1,i,i,i,i,i,17,40
CCOc1ccc2nc3cc(NCc4ccc(OC)cc4)ccc3c(N)c2c1,i,i,i,i,i,30,i
COc1cc2c(cc1NC(=O)c1cccc([N+](=O)[O-])c1)oc1ccccc12,i,i,i,i,i,42,53
CC(=O)N1CCN(c2nnc(-c3ccccc3)c3ccccc23)CC1,i,i,i,i,i,i,nt
CCCCC[C@@H](C)N1C[C@@H](COCc2ccccc2)Oc2cc(N3CCC[C@H]3COC)ccc2S1(=O)=O,nt,nt,i,nt,nt,nt,nt
Cn1c(CNc2ccc(Cl)cc2)nc2ccccc21,i,i,i,i,i,i,nt

# Screens (PubChem)
